Series [1] has as its target T1, Mitogen-activated protein kinase kinase kinase 14 (Homo sapiens, UniProt Q99558). In words: Binding affinity to biotinylated N-terminal 6His-tagged/TEV cleavage site-fused human NIK by SPR analysis. In outline: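 Biotinylated NIK was probed by SPR with no nucleotide added, in dose–response format. Responses were plotted as a binding curve to give Kd, reported as mean ± SEM of two determinations.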
(In general: SPR reads the build-up and loss of mass on a sensor chip optically.)
Target sequence in this assay (Q99558 whole entry, the tested form may be a part): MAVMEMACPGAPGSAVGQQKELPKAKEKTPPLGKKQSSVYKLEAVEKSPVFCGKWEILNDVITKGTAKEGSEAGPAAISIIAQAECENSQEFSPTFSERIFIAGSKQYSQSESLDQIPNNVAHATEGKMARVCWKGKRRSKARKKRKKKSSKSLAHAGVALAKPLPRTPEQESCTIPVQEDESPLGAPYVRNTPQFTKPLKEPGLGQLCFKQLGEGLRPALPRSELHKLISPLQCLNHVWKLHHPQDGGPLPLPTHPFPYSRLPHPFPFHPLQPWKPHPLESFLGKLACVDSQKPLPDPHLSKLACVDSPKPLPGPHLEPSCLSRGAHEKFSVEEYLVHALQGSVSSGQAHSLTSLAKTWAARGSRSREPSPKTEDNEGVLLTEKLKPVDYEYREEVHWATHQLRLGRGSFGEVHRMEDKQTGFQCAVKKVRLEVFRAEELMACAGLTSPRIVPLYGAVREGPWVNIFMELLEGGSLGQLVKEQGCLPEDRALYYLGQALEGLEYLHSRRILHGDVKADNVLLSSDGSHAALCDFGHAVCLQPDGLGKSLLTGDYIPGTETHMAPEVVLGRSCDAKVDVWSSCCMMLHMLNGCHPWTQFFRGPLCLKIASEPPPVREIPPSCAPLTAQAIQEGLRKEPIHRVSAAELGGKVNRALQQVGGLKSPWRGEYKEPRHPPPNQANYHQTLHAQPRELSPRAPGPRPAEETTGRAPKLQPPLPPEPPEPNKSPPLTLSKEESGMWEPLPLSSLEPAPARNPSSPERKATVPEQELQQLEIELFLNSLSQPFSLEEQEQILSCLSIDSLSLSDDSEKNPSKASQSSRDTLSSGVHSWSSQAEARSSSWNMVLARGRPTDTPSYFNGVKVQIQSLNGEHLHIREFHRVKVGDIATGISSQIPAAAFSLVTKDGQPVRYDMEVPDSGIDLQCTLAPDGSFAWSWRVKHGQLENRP

For series [2], the target named is T1, Mitogen-activated protein kinase kinase kinase 14. The experiment in a line: Binding affinity to biotinylated N-terminal 6His-tagged/TEV cleavage site-fused human NIK in presence of AMP-PNP by SPR analysis. In outline: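 Dose–response SPR used biotinylated NIK in the presence of saturating AMP-PNP. Kd came from the fitted binding curve, reported as mean ± SEM of two determinations.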
Target sequence in this assay (Q99558 whole entry, the tested form may be a part): as above

Series [3] is described as follows: Aqueous solubility of the compound in K2HPO4 in D2O with 5% DMSO-d6 at pH 7.4 by qNMR spectra analysis. The series is classed as physicochemical. The note with it: K2HPO4 buffer in D2O with 5% DMSO-d6, pH 7.4.
Series [4] is described as follows: Redox activity of the compound in HEPES/NaCl at pH 7.5 measured after 60 mins in presence of DTT by resazurin reagent based assay. It counts as physicochemical. To be noted: pH 7.5, 1 h. In outline: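 A plate-based redox assay screened for redox activity as a source of false positives. NSC 663284, a known redox-active molecule, served as the positive control.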
On the technique in general: Resazurin is reduced to fluorescent resorufin, in cell work by metabolically active cells.

Series [5] is described as follows: Aggregation property of the compound in sodium phosphate buffer at pH 7.4 by 1H-NMR spectra analysis. It counts as physicochemical.
The target of series [6] is T1, Mitogen-activated protein kinase kinase kinase 14. The experiment in a line: Binding affinity to N-terminal 6His-tagged/TEV cleavage site-fused human NIK assessed as attenuation of spectral signal at 100 uM by 1H-CPMG-NMR analysis relative to control.
Target sequence in this assay (Q99558 whole entry, looked up, the tested form may be a part): as the sequence (Q99558 whole entry, the tested form may be a part) above
The target is the same in series [7]. In words: Binding affinity to N-terminal 6His-tagged/TEV cleavage site-fused human NIK assessed as attenuation of spectral signal at 100 uM in presence of AMP-PNP by 1H-CPMG-NMR analysis relative to control.
Target sequence in this assay (Q99558 whole entry, looked up, the tested form may be a part): as the sequence (Q99558 whole entry, the tested form may be a part) above
Series [8] has the same target. The experiment in a line: Binding affinity to biotinylated N-terminal 6His-tagged/TEV cleavage site-fused human NIK at <500 uM by SPR analysis. In outline:
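Biotinylated NIK used as the SPR surface. Each fragment was run at five concentrations, and the responses were fitted to a binding curve to estimate affinity. A 500 µM affinity cut-off was applied.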
Target sequence in this assay (Q99558 whole entry, looked up, the tested form may be a part): as the sequence (Q99558 whole entry, the tested form may be a part) above

The source made the active and inactive calls.

The term Kd denotes a measure of binding affinity in units of concentration. Usually solubility stands for the dissolved amount per volume that the medium holds. A lower solubility goes with a poorly soluble substance.

Consider `Cc1cccc2c1C(O)CCO2` (stereo not given), for which the results for the Kd in series [1] and in series [2] were 134 µM and 131 µM, respectively.

Take `Cc1ccc2c(c1)C(O)CCO2` (stereo not given): the Kd in series [1] and in series [2] was more than 1000 µM in each case.

Take `OC1(C2CC2)CCOc2cc(Cl)ccc21` (stereo not given): the Kd in series [1] turned out to be 40.4 µM; in series [2], 290 µM.

As to `Cc1cccc2c1OCCC2O` (stereo not given), the Kd in series [1] and in series [2] was more than 1000 µM each time.

Take `OC1CCOc2cc(Cl)ccc21` (stereo not given): the Kd amounted to 130 µM in series [1] and 214 µM in series [2]. The solubility in series [3] is not below 5 mM. Besides, the Activity entry in series [4] was “Not Active”; in series [5], “Not Active”; in series [6], more than 50%; in series [7], more than 50%. Further, the outcome in series [8] was Active.

For `CC1(O)CCOc2cc(Cl)ccc21` (stereo not given), the Kd in series [1] and in series [2] was more than 1000 µM each time.

For the molecule `Cc1cc(Cl)cc2c1C(O)(c1ccccc1)CCO2` (stereo not given), the Kd came to 367 µM in series [1] and 717 µM in series [2].

As to `COC1CCOc2cc(Cl)ccc21` (stereo not given), the Kd in series [1] and in series [2] was more than 1000 µM each time.

In the case of `OC1(c2ccccc2)CCOc2cc(Cl)ccc21` (stereo not given), the results for the dissociation constant Kd in series [1] and in series [2] were 572 µM and 369 µM, respectively.

For `Cc1ccc2c(c1)OCCC2O` (stereo not given), the Kd in series [1] and in series [2] was more than 1000 µM each time.

With `COc1cc(Cl)cc(C)c1C(C)(O)C1CC1` (stereo not given), the Kd in series [1] was 150 µM; in series [2], 143 µM.

As for `CCC1(O)CCOc2cc(Cl)ccc21` (stereo not given), the Kd in series [1] is 206 µM; in series [2], 583 µM.
